In ChEMBL document CHEMBL4330093, “Biphenyl Gal and GalNAc FmlH Lectin Antagonists of Uropathogenic E. coli (UPEC): Optimization through Iterative Rational Drug Design” (J Med Chem, 2019):
Converted amounts (≈) assume the structure as drawn.

Key:
[1] = Half life in mouse liver microsomes; type: ADME, Microsome; details: for t1/2: microsomes
[2] = Stability of the compound in simulated gastric fluid assessed as compound remaining after 6 hrs; type: ADME; details: for Stability: simulated gi fluid, 6 h
[3] = Drug metabolism in mouse urine assessed as phenol product metabolite formation; type: ADME, tissue-based
[4] = Stability of the compound in simulated intestinal fluid assessed as compound remaining after 2 hrs; type: ADME; details: for Stability: simulated gi fluid, 2 h
[5] = Drug metabolism in mouse plasma assessed as phenol product metabolite formation; type: ADME, cell-free
[6] = Stability in mouse plasma assessed as compound remaining after 2 hrs; type: ADME, cell-free; details: for Stability: 2 h
[7] = Oral bioavailability in Sprague-Dawley rat at 10 mg/kg by LC/MS/MS analysis; type: ADME, organism-based; details: in vivo
[8] = Time at which plasma concentration stays above in vitro Escherichia coli C600 C-terminal 6His-tagged biotinylated FmlH lectin domain inhibitory IC50 in CD1 mouse at 20 mg/kg, ip by LC/MS/MS analysis; type: ADME, organism-based; details: in vivo
Method in brief: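 After a single 20 mg/kg IP dose in mice, plasma concentrations were compared with the ELISA IC50 converted to ng/mL. Persistence beyond the last measured point was inferred by extrapolating the plasma kinetics. For the ELISA IC50, biotinylated FmlH lectin domain (20 μg/mL) bound to sialidase-treated bovine submaxillary mucin, with streptavidin-HRP/TMB readout at 450 nm.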

[9] = Plasma concentration in CD1 mouse at 20 mg/kg, ip after 4 hrs by LC/MS/MS analysis; type: ADME, organism-based
Method in brief: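 Single 20 mg/kg intraperitoneal injection in mice. Plasma drug concentrations were followed over time, including 4 h and 8 h points. Cmax was read from the profile, AUC was calculated, and half-life was derived.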

[10] = Kinetic solubility of the compound at pH 7.4; type: physicochemical; details: buffer
[11] = Half life in Sprague-Dawley rat at 10 mg/kg, po or 3 mg/kg, iv by LC/MS/MS analysis; type: ADME, organism-based; details: in vivo
Method in brief: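 Sprague-Dawley rats got a single 10 mg/kg oral or 3 mg/kg IV dose. Compound was measured over time in plasma and in urine, and t1/2 and clearance were derived from the plasma profile.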

solubility kinetic ([10]; read-out: Kinetic_solubility) | half-life ([1]; liver microsomes) | remaining at 6 h ([2]; simulated gastric fluid, read-out: Stability) | remaining at 2 h ([4]; simulated intestinal fluid, read-out: Stability) | remaining at 2 h ([6]; read-out: Stability) | SMILES | t1/2 [1] | Stability [2] | Drug metabolism [3] | Stability [4] | Drug metabolism [5] | Stability [6] | F [7] | Time [8] | concentration at 4 h [9] | Kinetic_solubility [10] | half-life [11]
– | – | – | – | – | CC(=O)N[C@H]1[C@H](Oc2cccc(F)c2-c2cccc(NS(C)(=O)=O)c2)O[C@H](CO)[C@H](O)[C@@H]1O | > 2.42 h | 92% | Metabolite_Detected | 94% | Metabolite_Detected | 89% | – | – | – | – | –
– | – | – | – | – | CC(=O)N[C@H]1[C@H](Oc2cccc(C)c2-c2cccc(NS(=O)(=O)C3CC3)c2)O[C@H](CO)[C@H](O)[C@@H]1O | > 2.42 h | 100% | Metabolite_Detected | 100% | Metabolite_Detected | 84% | < 1% | – | – | – | –
– | – | – | – | – | CC(=O)N[C@H]1[C@H](Oc2cccc(C)c2-c2cccc(NS(C)(=O)=O)c2)O[C@H](CO)[C@H](O)[C@@H]1O | > 2.42 h | 100% | Metabolite_Detected | 100% | Metabolite_Detected | 100% | – | 6 h | 79.5 ng/mL | – | –
164 µM (≈ 87.7 µg/mL) | > 2.42 h | 91% | 89% | 89% | Cc1cccc(O[C@@H]2O[C@H](CO)[C@H](O)[C@H](O)C2NC(=O)C(F)(F)F)c1-c1cccc(NS(C)(=O)=O)c1 (single isomer, unassigned) | – | – | Metabolite_Detected | – | Metabolite_Detected | – | – | – | – | – | –
– | – | – | – | – | CC(=O)NC1[C@H](Oc2cccc(C(F)(F)F)c2-c2cccc(NS(C)(=O)=O)c2)O[C@H](CO)[C@H](O)[C@@H]1O (single isomer, unassigned) | > 2.42 h | 89% | Metabolite_Detected | 92% | Metabolite_Detected | 92% | < 1% | – | – | 197 µM | 1.16 h
– | – | – | – | – | CC(=O)NC1[C@H](Oc2cccc(C#N)c2-c2cccc(NS(C)(=O)=O)c2)O[C@H](CO)[C@H](O)[C@@H]1O (single isomer, unassigned) | > 2.42 h | 87% | Metabolite_Detected | 100% | Metabolite_Detected | 89% | – | – | – | 196 µM | –
